# Assay results published in ChEMBL document CHEMBL1131125, “Effect of polyamine analogues on hypusine content in JURKAT T-cells” (J Med Chem, 1998).
# Experiments:
# [1] = test system: L1210; test: Activity of compound measured against L1210 cells; format: functional, cell-based, Mus musculus
# [2] = test system: Jurkat; test: effect of compound on polyamine biosynthetic enzymes in JURKAT cells using ODC assay; format: functional, Homo sapiens
# [3] = test system: Jurkat; test: % of spermidine (SPD) in JURKAT cells after 144 hr at 5 uM concentration; format: functional, cell-based; settings: Homo sapiens
# Procedure, shortened: (§1)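 Log-phase JURKAT cells were treated with analogue for 144 h, at 2 μM for tetraamines or 5 μM for triamines. After two ice-cold RPMI-1640 washes, pellets were extracted with 1.2 N HClO4. Results are percent of untreated control, mean ± SD of 2–5 determinations run in triplicate.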
# [4] = test system: Jurkat; test: % of hypusine (Hpu) in JURKAT cells after 144 hr at 5 uM concentration; format: functional, cell-based; settings: Homo sapiens
# Procedure, shortened: (§2)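 JURKAT cells in log-phase growth were exposed to analogue for 144 h, at 2 μM for the tetraamines or 5 μM for the triamines. Cells were washed twice with ice-cold RPMI-1640 and extracted with 1.2 N HClO4. Values are percent of untreated control, mean ± SD of 2–5 determinations, each in triplicate.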
# [5] = test system: L1210; test: effect of compound on polyamine biosynthetic enzymes in L1210 cells using ODC assay; format: functional, Mus musculus
# [6] = test system: L1210; test: % of putrescine (PUT) in L1210 cells after 48 hr at 100 uM concentration; format: functional, cell-based; settings: Mus musculus
# [7] = test system: Jurkat; test: % of spermine (SPM) in JURKAT cells after 144 hr at 5 uM concentration; format: functional, cell-based; settings: Homo sapiens; procedure, shortened: as §1
# [8] = test system: Jurkat; test: % of putrescine (PUT) in JURKAT cells after 144 hr at 5 uM concentration; format: functional, cell-based; settings: Homo sapiens; procedure, shortened: as §1
# [9] = test system: Jurkat; test: competitive inhibition of [3H]SPD transport by JURKAT cells; format: functional, cell-based, Homo sapiens
# Procedure, shortened: (§3)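 [3H]spermidine uptake rate into JURKAT cells was measured at six spermidine concentrations, without analogue and with analogue at 50, 25 and 10 μM. Lineweaver–Burk plots were used to assign the competitive mode and derive Ki. Values are means of two or three experiments.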
# [10] = test system: Jurkat; test: effect of compound on polyamine biosynthetic enzymes in JURKAT cells using AdoMetDC assay; format: functional, Homo sapiens
# [11] = test system: L1210; test: % of spermidine (SPD) in L1210 cells after 48 hr at 100 uM concentration; format: functional, cell-based; settings: Mus musculus
# [12] = test system: L1210; test: effect of compound on polyamine biosynthetic enzymes in L1210 cells using AdoMetDC assay; format: functional, Mus musculus
# [13] = test system: Jurkat; test: inhibitory activity against growth of JURKAT cells after 144h.; format: functional, cell-based; settings: Homo sapiens
# Procedure, shortened: (§4)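 JURKAT cells were grown in RPMI-1640 with 10% fetal calf serum, 2 mM L-glutamine and 1 mM aminoguanidine. Cells were counted electronically. IC50 is the concentration giving 50% of untreated growth, mean of at least two experiments.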
# [14] = test system: L1210; test: % of spermine (SPM) in L1210 cells after 48 hr at 100 uM concentration; format: functional, cell-based; settings: Mus musculus
# [15] = test system: L1210; test: % of spermidine (SPD) in L1210 cells after 48 hr at 10 uM concentration; format: functional, cell-based; settings: Mus musculus
# [16] = test system: L1210; test: % of spermine (SPM) in L1210 cells after 48 hr at 10 uM concentration; format: functional, cell-based; settings: Mus musculus
# [17] = test system: Jurkat; test: % of putrescine (PUT) in JURKAT cells after 144 h at 2 uM concentration; format: functional, cell-based; settings: Homo sapiens; procedure, shortened: as §1
# [18] = test system: Jurkat; test: Inhibitory activity against growth of JURKAT cells after 144h.; format: functional, cell-based; settings: Homo sapiens; procedure, shortened: as §4
# [19] = test system: Jurkat; test: % of hypusine (Hpu) in JURKAT cells after 144 hr at 2 uM concentration; format: functional, cell-based; settings: Homo sapiens; procedure, shortened: as §2
# [20] = test system: Jurkat; test: % of spermine (SPM) in JURKAT cells after 144 hr at 2 uM concentration; format: functional, cell-based; settings: Homo sapiens; procedure, shortened: as §1
# [21] = test system: L1210; test: % of putrescine (PUT) in L1210 cells after 48 hr at 10 uM concentration; format: functional, cell-based; settings: Mus musculus
# [22] = test system: Jurkat; test: % of spermidine (SPD) in JURKAT cells after 144 hr at 2 uM concentration; format: functional, cell-based; settings: Homo sapiens; procedure, shortened: as §1
# [23] = test system: L1210; test: Effect of compound on polyamine biosynthetic enzymes in L1210 cells using ODC assay; format: functional, Mus musculus
# [24] = test system: Jurkat; test: Competitive inhibition of [3H]SPD (spermidine) transport in JURKAT cells; format: functional, cell-based, Homo sapiens; procedure, shortened: as §3
# [25] = test system: Jurkat; test: competitive inhibition of [3H]SPD transport in JURKAT cells; format: functional, cell-based, Homo sapiens; procedure, shortened: as §3
# [26] = test system: L1210; test: Effect of compound on polyamine biosynthetic enzymes in L1210 cells using AdoMetDC assay; format: functional, Mus musculus
# [27] = test system: L1210 (mouse); test: % of spermine (SPM) in control cells after 72 hr at 2 uM concentration
# [28] = test system: L1210 (mouse); test: % of hypusine (Hpu) in control cells after 72 hr at 2 uM concentration
# [29] = test system: L1210 (mouse); test: % of putrescine (PUT) in control cells after 72 hr at 2 uM concentration
# [30] = test system: L1210 (mouse); test: % of spermidine (SPD) in control cells after 72 hr at 2 uM concentration
IC50 [13] [nM],IC50 [18] [nM],Structure (SMILES),Ki [1] [nM],ODC activity (% of control) [2] [%],Level [3] [%],Level [4] [%],Control [5] [%],Level [6] [%],Level [7] [%],Level [8] [%],Ki [9] [nM],AdoMetDC activity (% of control) [10] [%],Level [11] [%],Control [12] [%],Level [14] [%],Level [15] [%],Level [16] [%],Level [17] [%],Level [19] [%],Level [20] [%],also measured
1200,,NCCCCCNCCCCCN,14000,53.3,1.1,86.4,16,0,38.8,0,13800,84.9,0,88,33,,,,,,
,200,CCNCCCCNCCCCNCCCCNCC [DIETHYLHOMOSPERMINE],2000,29.8,,,,,,,,61.6,,41,,0,61,0,73.2,13.4,Level [21]: 0%; Level [22]: 0%; Control [23]: 7%; Ki [24]: 8800 nM
,70000,NCCCCCNCCCCN,1400,34.7,0,80.2,,0,25.2,0,,79.3,0,,53,,,,,,Ki [25]: 2800 nM; Control [26]: 57%; Control [23]: 19%
650,,CCNCCCNCCCNCCCNCC [BIS(ETHYL)NORSPERMINE],,16.9,,,10,,,,14400,51.4,,42,,14,31,0,58.9,5.5,Level [27]: 13.4%; Level [28]: 56.8%; Level [21]: 30%; Level [22]: 9.2%; Level [29]: 0%; Level [30]: 3.8%
